Data published in PMC12495087 (ESMO Open, 2025).

Columns and labels:
[1] = system: advanced solid tumors with RET gene alteration; assay: phase I study: tumor response per RECIST v.1.1, evaluable analysis set; format: in vivo, human
Method in brief: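 Investigator assessed response by RECIST v1.1. Drug was taken orally once daily in 28-day cycles, 10–150 mg in part A escalation and 75 mg in part B expansion, until progression. ORR and DCR summarised with two-sided 95% exact CIs. Duration of response and other time-to-event endpoints estimated by Kaplan–Meier.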

[2] = system: RET-fusion-positive NSCLC; assay: phase I study: tumor response per RECIST v.1.1, NSCLC; format: in vivo, human
RET G810 = conditions: cited from earlier work
[3] = phase I study: plasma pharmacokinetics; format: in vivo, human
[4] = system: vascular endothelial growth factor receptor 2; conditions: cited from earlier work
RET-mutant MTC = assay: phase I study: tumor response per RECIST v.1.1, MTC; format: in vivo, human

Q: Which results are given for `COc1cc2cc(-c3ccc(CC(=O)Nc4cc(C(C)(C)C(F)(F)F)no4)cn3)cnc2cc1OC` [BOS172738]?
A: objective DCR (ODCR) ([1]; 100 mg dose, part A): 93%; median time to response ([1]; all confirmed responders): 1.79 months; reduction in brain target lesions ([1]; one patient with brain metastases, first post-baseline scan): 43%; median PFS ([1]; overall, evaluable analysis set): 7.16 months; BOR: CR ([1]; parts A and B total, N=101): No patients; intracranial activity ([1]; patients with brain metastases): intracranial activity was also observed; median PFS ([2]; NSCLC): 6.18 months; median DoR ([2]; confirmed responders with NSCLC): 10.17 months; activity against RET G810 resistance (RET G810): able to overcome RET G810 resistance; plasma concentrations remained quantifiable through ([3]; after dosing, cycle 1 day 1 and day 15): ≥ 24 h; half-life ([3]; human, plasma, oral): 1.75 to 3.5 days; Tmax ([3]; human, plasma, oral, cycle 1 day 1, range across all dose levels): 3 to 10 h; Tmax ([3]; human, plasma, oral, cycle 1 day 15, range across dose levels): 1 to 3.1 h; steady state reached by ([3]; most treatment groups, based on mean trough concentration and effective t½): ≤ 15 days; specificity to RET compared with vascular endothelial growth factor receptor 2 [4]: > 300 fold; median PFS (RET-mutant MTC; MTC): 12.75 months; median DoR (RET-mutant MTC; confirmed responders with MTC): 19.15 months
